Article PMC3815528 (Molecular nutrition & food research, 2013)

Key:
[1] = Metabolic profile of [6]-shogaol in rat liver microsomes; format: in vitro ADME, Sprague-Dawley rat; conditions: rat liver microsomes 0.5 mg/mL, [6]-shogaol 50 µM, 30 min
Method in brief: (§1)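 Microsomes in 100 mM potassium phosphate buffer with an NADPH-regenerating system were preincubated 5 min at 37°C. Reaction was started with test compound (DMSO, final ≤1% v/v) and run 30 min at 37°C, then stopped with an equal volume of ice-cold acetonitrile containing 2% acetic acid. After centrifugation at 13,000g for 10 min, supernatant went to C18 HPLC with electrochemical array detection, read at the 300 mV channel.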

[2] = Metabolic profile of [6]-shogaol in dog liver microsomes; format: in vitro ADME, beagle dog; conditions: dog liver microsomes 0.5 mg/mL, [6]-shogaol 50 µM, 30 min
Method in brief: as §1

[3] = Metabolic profile of [6]-shogaol in human liver microsomes; format: in vitro ADME; conditions: human liver microsomes 0.5 mg/mL, [6]-shogaol 50 µM, 30 min
[4] = Metabolic profile of [6]-shogaol in mouse liver microsomes; format: in vitro ADME, CD-1 mouse; conditions: mouse liver microsomes 0.5 mg/mL, [6]-shogaol 50 µM, 30 min
Method in brief: as §1

[5] = Metabolic profile of [6]-shogaol in monkey liver microsomes; format: in vitro ADME, cynomolgus monkey; conditions: monkey liver microsomes 0.5 mg/mL, [6]-shogaol 50 µM, 30 min
Method in brief: as §1

[6] = Kinetic study of [6]-shogaol metabolism to M6 in dog liver microsomes; format: in vitro ADME, beagle dog; conditions: dog liver microsomes 0.1 mg/mL, [6]-shogaol 7.8 to 2000 µM, 30 min
[7] = Kinetic study of [6]-shogaol metabolism to M6 in mouse liver microsomes; format: in vitro ADME, CD-1 mouse; conditions: mouse liver microsomes 0.1 mg/mL, [6]-shogaol 7.8 to 2000 µM, 30 min
[8] = Kinetic study of [6]-shogaol metabolism to M6 in human liver microsomes; format: in vitro ADME; conditions: probe [6]-shogaol (substrate)
[9] = system: H-1299 human lung cancer cells; test: MTT growth inhibition, human lung cancer cells; format: cell-based; conditions: read-out: IC50, cell viability (MTT); H-1299, 24 hours, 0 to 80 µM
[10] = system: HCT-116 human colon cancer cells; test: MTT growth inhibition, human colon cancer cells; format: cell-based; conditions: read-out: IC50, cell viability (MTT); HCT-116, 24 hours, 0 to 80 µM
[11] = system: HCT-116 human colon cancer cells; test: Induction of apoptosis; format: cell-based; conditions: HCT-116, 10 µM compound, 24 hours
Method in brief: (§2)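 Cells in McCoy's 5A with 10% FBS, 1% penicillin/streptomycin and 1% glutamine were seeded at 5000 cells/well and allowed to attach overnight at 37°C. They were then exposed to test compound in DMSO, diluted in medium, for 24 h. Lysates were spun at 300 g for 10 min and run in a histone–DNA sandwich ELISA (anti-histone-biotin/anti-DNA-POD, 2 h RT; ABTS 15 min; A430). Triplicate; fold over DMSO control, mean ± SD.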

[12] = system: H-1299 human lung cancer cells; test: Induction of apoptosis; format: cell-based; conditions: H-1299, 10 µM compound, 24 hours
Method in brief: as §2

SMILES	Relative abundance of metabolite formed from [6]-shogaol [1]	Relative abundance of metabolite formed from [6]-shogaol [2]	Relative abundance of metabolite formed from [6]-shogaol [3]	Relative abundance of metabolite formed from [6]-shogaol [4]	Relative abundance of metabolite formed from [6]-shogaol [5]	Vmax of M6 formation [6]	Vmax of M6 formation [7]	Km at 30 min [8]	IC50 [9]	IC50 [10]	Induction of apoptosis compared to DMSO control [11]	Induction of apoptosis compared to DMSO control [12]
CCCCC/C=C/C(=O)/C=C/c1ccc(O)c(OC)c1 [M14, (1E, 4E)-1-(4'-hydroxy-3'-methoxyphenyl)-deca-1,4-dien-3-one]	minor	minor	smallest amount	minor	major metabolite							
CCCCCC=CC(O)CCc1ccc(O)c(OC)c1 (stereo not drawn) [M6, 1-(4'-hydroxy-3'-methoxyphenyl)-4-decen-3-ol]	dominant peak	intermediate relative amount	intermediate relative amount	dominant peak	minor metabolite	7.33 +/− 0.43 nanomoles per minute per milligram liver microsomes	4.10 +/− 0.19 nanomoles per minute per milligram liver microsomes	45.6 µM				
CCCCC/C=C/C(=O)CCc1ccc(O)c(OC)c1 [[6]-shogaol]									17.3 µM	19.9 µM	1 fold	~2 fold
CCCCCCCC(=O)/C=C/c1ccc(O)c(OC)c1 [M15, (E)-1-(4'-hydroxy-3'-methoxyphenyl)-dec-1-en-3-one]	very minor	abundant	very minor	very minor	abundant							
CCCCCCCC(=O)CCc1ccc(O)c(OC)c1 [M11, 1-(4'-hydroxy-3'-methoxyphenyl)-decan-3-one]	very minor product	very minor product	major product	minute amounts	minute amounts							
